Measured values from different studies.
Lines come from different studies, so protocols differ.
Target: Calcium/calmodulin-dependent protein kinase type II subunit gamma (CAMK2G, Homo sapiens, UniProt Q13555)

| Compound | test | conditions | remaining binding [%] |
| --- | --- | --- | --- |
| CN(C)c1ncc(F)c(-c2cnn3ncccc23)n1 | binding | 1 µM | 90 |
| FC(F)(F)Oc1cccc(-c2cnc3ccc(-c4ccncc4)nn23)c1 | cell-free assay, competition with immobilised ligand | 5 µM | 39 |
| Cc1cc(-n2nc(Cc3cc(F)cc(C(F)(F)F)c3)nc2C)ccc1C(N)=O | cell-free assay, competition with immobilised ligand | 1 µM | 100 |
| F[C@@H]1CCN(c2nccc(-c3cnn4ncccc34)n2)C1 | binding | 1 µM | 100 |
| CCCOc1ccc([C@H]2[C@H](C(=O)O)[C@@H](c3ccc4c(c3)OCO4)CN2CC(=O)Nc2c(CC)cccc2CC)cc1 | cell-free assay, competition with immobilised ligand | 1 µM | 95 |
| O=C(c1ccc(Nc2ncc(Cl)c(-c3cc4ccccc4s3)n2)cc1)N1CCC(N2CCCC2)CC1 | binding, competition with immobilised ligand | 1 µM | 82 |
| O=C(O)[C@H]1[C@H](Cn2nnc3ccccc3c2=O)CC[C@@H]1C(=O)c1ccc(OCCC2CCOCC2)cc1 | cell-free assay, competition with immobilised ligand | 1 µM | 90 |
| O=C(NCCCN1CCOCC1)c1ccc(Nc2nccc(-c3cc4ccccc4s3)n2)cc1 | binding, competition with immobilised ligand | 1 µM | 90 |
| Cc1cnn2ncc(-c3ccnc(N(C)C)n3)c2c1 | binding | 1 µM | 64 |
| Nc1ncc2c(n1)-c1c([nH]c3ccc(C#CC4CC4)cc13)CCCC2 | binding, competition with immobilised ligand | 1 µM | 100 |
| COc1cnc(Nc2cccc(S(N)(=O)=O)c2)nc1N1CCN(c2ccccc2)C(=O)C1 | binding, competition with immobilised ligand | 1 µM | 100 |
| c1cnn2ncc(-c3ccnc(N4CCC45COC5)n3)c2c1 | binding | 1 µM | 91 |
| CCS(=O)(=O)c1cc2cc(C[C@](O)(CC(C)(C)c3ccc(F)cc3C(N)=O)C(F)(F)F)[nH]c2cn1 | cell-free assay, competition with immobilised ligand | 1 µM | 100 |
| CNC(=O)[C@@H]1CC[C@@H](n2c(-c3ccc4cnccc4c3)nc3ccc(C(=O)NCc4cccc(C(N)=O)c4)cc32)C1 | binding, competition with immobilised ligand | 1 µM | 100 |
| COc1ccnn2ncc(-c3ccnc(N(C)C)n3)c12 | binding | 1 µM | 100 |
| O=C(Nc1c[nH]nc1C(=O)NC1CCNCC1)c1cc(F)cc(F)c1 | binding, competition with immobilised ligand | 1 µM | 100 |
| FC(F)(F)c1ccc2c(c1)nc(-c1cccnc1)n2C1CC1 | cell-free assay, competition with immobilised ligand | 1 µM | 100 |
| Cc1cnc(Nc2ccc(C(=O)N3CCC(N4CCCC4)CC3)cc2)nc1-c1cc2ccccc2s1 | binding, competition with immobilised ligand | 1 µM | 74 |
| CCN1CCN(Cc2ccc(C(=O)Nc3ccc(C)c(Oc4ccc5c(c4)CC(=O)N5)c3)cc2C(F)(F)F)CC1 | binding, competition with immobilised ligand | 1 µM | 97 |
| CN(C)C(=O)Cn1cc(-c2nc([C@@](C)(c3ccc(-c4cnc(N)nc4)cc3)C3CC3)no2)cn1 | cell-free assay, competition with immobilised ligand | 1 µM | 100 |
